Reference: ChEMBL document CHEMBL1127492, “Novel potassium channel openers: synthesis and pharmacological evaluation of new N-(substituted-3-pyridyl)-N'-alkylthioureas and related compounds” (1994)
Active and inactive are the calls of the source. The rule behind the calls is not given here.

What was measured:
Format in all cases: functional
[1] = test system: Rattus norvegicus; test: Maximum percent fall in Systolic blood pressure (SBP) was measured in anesthetized normotensive rat for 30 mins after intravenous (iv) injection at 0.3 mg/kg dose
Method in brief: (§1)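 Male normotensive rats under anesthesia; compound given as iv bolus via tail vein. Blood pressure and heart rate recorded by pressure transducer coupled to polygraph. Systolic pressure followed for 30 min after injection; value is maximum percent fall in SBP, n = 4.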

[2] = organism: Rattus norvegicus; test: Negative logarithm of the concentration causing a 100% inhibition of spontaneous mechanical activity in rat portal vein is determined in vitro
Method in brief: (§2)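 Rat portal vein strips in buffer (pH 7.2) at 37 °C, gassed 5% CO2 in O2, under 0.5 g tension. Spontaneous contractions recorded isometrically by force-displacement transducer. Strips equilibrated 30 min, then compounds added cumulatively. Values are means of four independent experiments.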

[3] = test system: Rattus norvegicus; test: Maximum percent fall in Systolic blood pressure (SBP) was measured in anesthetized normotensive rat for 30 mins after intravenous (iv) injection at 0.1 mg/kg dose; method in brief: as §1
[4] = test system: Rattus norvegicus; test: Maximum percent fall in Systolic blood pressure (SBP) was measured in anesthetized normotensive rat for 30 mins after intravenous (iv) injection at 1 mg/kg dose; method in brief: as §1
[5] = test system: Rattus norvegicus; test: Maximum percent fall in Systolic blood pressure (SBP) was measured in anesthetized normotensive rat for 30 mins after intravenous (iv) injection at 3 mg/kg dose; method in brief: as §1
[6] = organism: Rattus norvegicus; test: Negative logarithm of the concentration causing a 100% inhibition of spontaneous mechanical activity in rat portal vein is determined in vitro; No response; method in brief: as §2
[7] = test system: Rattus norvegicus; test: Maximum percent fall in Systolic blood pressure (SBP) was measured in anesthetized normotensive rat for 30 mins after intravenous (iv) injection at 0.03 mg/kg dose; method in brief: as §1

| SMILES | Decrease in SBP [1] | pEC100 [2] | Decrease in SBP [3] | Decrease in SBP [4] | Decrease in SBP [5] | pEC100 [6] | Decrease in SBP [7] |
| --- | --- | --- | --- | --- | --- | --- | --- |
| N#CN/C(=N\[C@H]1C[C@H]2CC[C@@H]1C2)Nc1ccc(N)nc1 | 32% | 6.5 | 25% | – | – | – | – |
| COc1ccc(N/C(S)=N/C(C)C(C)(C)C)cn1 (stereo unspecified) | – | 5 | – | 17% | 30% | – | – |
| CC(/N=C(\S)Nc1ccc(Cl)nc1)C(C)(C)C (stereo unspecified) | 27% | 5.7 | – | 41% | – | – | – |
| CC(/N=C(\S)Nc1ccc(NN)nc1)C(C)(C)C (stereo unspecified) | – | 4 | – | – | 26% | – | – |
| CC(/N=C(\NC#N)Nc1ccc(N)[n+]([O-])c1)C(C)(C)C (stereo unspecified) | 16% | 5.5 | – | 22% | – | – | – |
| CNc1ccc(N/C(S)=N/C(C)C(C)(C)C)cn1 (stereo unspecified) | 8% | 5 | – | 25% | – | – | – |
| Nc1ccc(NC(=S)NC2C[C@H]3CC[C@@H]2C3)cn1 (single isomer, unassigned; 22g) | 34% | 7 | – | 22% | – | – | – |
| CC(/N=C(\NC#N)Nc1cc[n+]([O-])cc1)C(C)(C)C (stereo unspecified) | 13% | 5 | – | – | – | – | – |
| CCCC/N=C(\S)Nc1cnccc1N | – | 3 | – | – | 13% | – | – |
| C[C@]12CC[C@H](C[C@H]1NC(=S)Nc1ccc(N)nc1)C2 | 36% | 7 | 27% | – | – | – | – |
| C[C@@H]1[C@H](NC(=S)Nc2ccc(N)nc2)CC2C[C@@H]1C2(C)C | – | 5 | – | 16% | – | – | – |
| Nc1ccncc1/N=C(\S)NC1CCCCC1 | – | 5 | – | 22% | 27% | – | – |
| CC(C)(C)C1CCCCC1/N=C(\S)Nc1ccc(N)nc1 (single isomer, unassigned) | – | 5 | – | 12% | – | – | – |
| CC1(C)[C@H]2CC[C@](C)(C2)[C@H]1NC(=S)Nc1ccc(N)nc1 | – | 5.5 | – | 29% | 39% | – | – |
| N#CN/C(=N\C1CC2CCC1CC2)Nc1ccc(N)[n+]([O-])c1 (stereo unspecified) | 12% | 5 | – | 20% | – | – | – |
| C/N=C(\S)Nc1cnccc1N | – | – | – | – | 15% | inactive | – |
| CC(/N=C(\NC#N)Nc1ccc(N)nc1)C(C)(C)C (stereo unspecified) | 24% | 6 | – | 30% | – | – | – |
| CC(C)(C)[C@H]1CC[C@@H](/N=C(\S)Nc2ccc(N)nc2)CC1 | – | – | – | 9% | – | inactive | – |
| C[C@]12CC[C@H](CC1/N=C(\NC#N)Nc1ccc(N)nc1)C2 (stereo partly specified) | 33% | 7.5 | 26% | – | – | – | – |
| Nc1ccc(N/C(S)=N/C2CC3CCC2CC3)cn1 (stereo unspecified) | 43% | 7 | 26% | – | – | – | – |
| N#CN/C(=N\C1CC2CCC1CC2)Nc1ccc(N)nc1 (stereo unspecified) | 28% | 6 | 17% | – | – | – | – |
| CC(/N=C(\S)Nc1ccc(N)nc1)C(C)(C)C (stereo unspecified) | 29% | 6 | – | 32% | – | – | – |
| CC(/N=C(\S)Nc1ccc(-n2ccnc2)nc1)C(C)(C)C (stereo unspecified) | – | 3.7 | – | – | 11% | – | – |
| Nc1cncc(N/C(S)=N/C2CCCCC2)c1 | – | 5 | – | 7% | 23% | – | – |

| SMILES | Decrease in SBP [1] | pEC100 [2] | Decrease in SBP [3] | Decrease in SBP [4] | Decrease in SBP [5] | pEC100 [6] | Decrease in SBP [7] |
| --- | --- | --- | --- | --- | --- | --- | --- |
| CCC(C)(C)/N=C(\S)Nc1ccc(N)nc1 | 15% | 5 | – | 31% | – | – | – |
| N#CN=C(Nc1ccc(N)[n+]([O-])c1)N[C@@H]1C[C@H]2CC[C@@H]1C2 | – | 6 | – | 16% | – | – | – |
| CC1(C)CCCC[C@@H]1/N=C(\S)Nc1ccc(N)nc1 | – | 5.5 | – | 26% | – | – | – |
| CC(/N=C(\S)Nc1ccc(C#N)nc1)C(C)(C)C (stereo unspecified) | 28% | 5.7 | 13% | – | – | – | – |
| Cc1ccc(N/C(S)=N/C(C)C(C)(C)C)cn1 (stereo unspecified) | 18% | 5.7 | – | 30% | – | – | – |
| CC(/N=C(\S)Nc1ccc(Nc2ccccc2)nc1)C(C)(C)C (stereo unspecified) | – | – | – | 5% | – | inactive | – |
| CC(N/C(=N\C#N)Nc1ccncc1)C(C)(C)C (stereo unspecified) [PINACIDIL ANHYDROUS] | 31% | 7 | 25% | – | – | – | – |
| CC1(C)CCC[C@H](/N=C(\S)Nc2ccc(N)nc2)C1 | – | 5 | – | 25% | – | – | – |
| CC(/N=C(\S)Nc1ccc(N2CCCCC2)nc1)C(C)(C)C (stereo unspecified) | – | – | – | 10% | – | inactive | – |
| Nc1ncccc1/N=C(\S)NC1CCCCC1 | – | 4 | – | 9% | 21% | – | – |
| CC(/N=C(\S)Nc1ccc(NCCN)nc1)C(C)(C)C (stereo unspecified) | – | – | – | 3% | – | inactive | – |
| Nc1ccc(N/C(S)=N/C23CC4CC(CC(C4)C2)C3)cn1 | – | 6.5 | – | 24% | – | – | – |
| Nc1ccc(N/C(S)=N/C2CCCCC2)cn1 | – | 5 | – | 26% | 35% | – | – |
| CC(/N=C(\S)Nc1ccc(C(N)=O)nc1)C(C)(C)C (stereo unspecified) | – | 5 | – | 9% | – | – | – |
| C[C@]12CC[C@H](C[C@@H]1NC(=NC#N)Nc1ccc(N)[n+]([O-])c1)C2 | 18% | 6 | – | 31% | – | – | – |
| Nc1ccc(NC(=S)NC2C[C@H]3CC[C@@H]2C3)cn1 (single isomer, unassigned; 22e) | 41% | 7 | 19% | – | – | – | – |
| CC(/N=C(/NC#N)Nc1cccnc1)C(C)(C)C (stereo unspecified) | – | 7 | 37% | – | – | – | 26% |
| CC(C)C/N=C(\S)Nc1ccc(N)nc1 | 12% | 4.7 | – | 23% | – | – | – |
| CC1(C)[C@@H]2CC[C@@]1(C)[C@H](NC(=S)Nc1ccc(N)nc1)C2 | – | 6.5 | 14% | 41% | – | – | – |
| CC(C)(C)/N=C(\NC#N)Nc1ccc(N)[n+]([O-])c1 | – | 4.5 | – | 19% | 20% | – | – |
| CC(/N=C(\S)Nc1ccc(O)nc1)C(C)(C)C (stereo unspecified) | – | 4 | – | 7% | – | – | – |
| CC(C)(C)/N=C(\NC#N)Nc1ccc(N)nc1 | 15% | 6 | – | 28% | – | – | – |
| Nc1ccc(N/C(S)=N/[C@H]2CC3C=CC2C3)cn1 (stereo partly specified) | 32% | 7 | 24% | – | – | – | – |
| CSc1ccc(N/C(S)=N/C(C)C(C)(C)C)cn1 (stereo unspecified) | 10% | 5 | – | – | – | – | – |
